Key:
[1] = target: Human immunodeficiency virus type 1 protease (Human immunodeficiency virus 1, UniProt Q72874); assay: Inhibitory activity against HIV protease
Outline: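 Enzyme inhibition constants measured against HIV-1 protease following a previously published protocol. Values are means of two determinations.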

MT2 [2] = assay: Antiviral activity against HIV1 IIIB strain in MT2 cells; format: functional, cell-based
Outline: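 IC50 from inhibition of HIV-1 IIIb-induced cytopathogenicity in MT-2 cells. Assays run in duplicate; values are means of two or three determinations.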

MT2 [3] = assay: Cytotoxicity against MT2 cells; format: functional; conditions: Homo sapiens

Compound	Ki [1] [nM]	further results
O=C(N[C@@H](Cc1ccccc1)[C@H](O)CN1CC=CCCC12C(=O)Nc1ccccc12)O[C@H]1CO[C@H]2OCC[C@H]21 (stereo partly specified)	> 1000	–
C=CCCC1(N(CC=C)C[C@@H](O)[C@H](Cc2ccccc2)NC(=O)O[C@H]2CO[C@H]3OCC[C@H]32)C(=O)Nc2ccccc21 (stereo partly specified)	47	–
CC1(N(Cc2ccccc2)C[C@@H](O)[C@H](Cc2ccccc2)NC(=O)O[C@H]2CO[C@H]3OCC[C@H]32)C(=O)Nc2ccccc21 (stereo partly specified)	26	–
O=C(N[C@@H](Cc1ccccc1)[C@H](O)CN1CCCCCC12C(=O)Nc1ccccc12)O[C@H]1CO[C@H]2OCC[C@H]21 (stereo partly specified)	> 1000	–
O=C(N[C@@H](Cc1ccccc1)[C@H](O)CN1CC=CCC12C(=O)Nc1ccccc12)O[C@H]1CO[C@H]2OCC[C@H]21 (stereo partly specified)	126	–
CC(C)CCN(C[C@@H](O)[C@H](Cc1ccccc1)NC(=O)O[C@H]1CO[C@H]2OCC[C@H]21)C1(C)C(=O)Nc2ccccc21 (stereo partly specified)	7	–
C=CCN(C[C@@H](O)[C@H](Cc1ccccc1)NC(=O)O[C@H]1CO[C@H]2OCC[C@H]21)C1(CC=C)C(=O)Nc2ccccc21 (stereo partly specified)	5	–
O=C(N[C@@H](Cc1ccccc1)[C@H](O)CN1CCCCC12C(=O)Nc1ccccc12)O[C@H]1CO[C@H]2OCC[C@H]21 (stereo partly specified)	> 1000	–
CC(C)(C)NC(=O)[C@@H]1C[C@@H]2CCCC[C@@H]2CN1C[C@@H](O)[C@H](Cc1ccccc1)NC(=O)[C@H](CC(N)=O)NC(=O)c1ccc2ccccc2n1 [SAQUINAVIR]	–	IC50 (MT2 [2]; Homo sapiens, IIIB, MT2): 5 nM; CC50 (MT2 [3]): > 10000 nM

The next lines start with results.

Ki [1] [nM]	Compound	further results
6	CC(C)CN(C[C@@H](O)[C@H](Cc1ccccc1)NC(=O)O[C@H]1CO[C@H]2OCC[C@H]21)C1(C)C(=O)Nc2ccccc21 (stereo in doubt; 3a)	IC50 (MT2 [2]; Homo sapiens, IIIB, MT2): 300 nM; CC50 (MT2 [3]): > 10000 nM
3	CC(C)CN(C[C@@H](O)[C@H](Cc1ccccc1)NC(=O)O[C@H]1CO[C@H]2OCC[C@H]21)C1(C)C(=O)Nc2ccccc21 (stereo in doubt; 3b)	IC50 (MT2 [2]; mt2): 480 nM
2	C=CCC1(N(CC(C)C)C[C@@H](O)[C@H](Cc2ccccc2)NC(=O)O[C@H]2CO[C@H]3OCC[C@H]32)C(=O)Nc2ccccc21 (stereo in doubt; 14a)	–
7	C=CCC1(N(CC(C)C)C[C@@H](O)[C@H](Cc2ccccc2)NC(=O)O[C@H]2CO[C@H]3OCC[C@H]32)C(=O)Nc2ccccc21 (stereo in doubt; 14b)	–
102	COc1ccc2c(c1)C(C)(N(CC(C)C)C[C@@H](O)[C@H](Cc1ccccc1)NC(=O)O[C@H]1CO[C@H]3OCC[C@H]31)C(=O)N2 (stereo in doubt; 15a)	–
130	COc1ccc2c(c1)C(C)(N(CC(C)C)C[C@@H](O)[C@H](Cc1ccccc1)NC(=O)O[C@H]1CO[C@H]3OCC[C@H]31)C(=O)N2 (stereo in doubt; 15b)	–
42	CC(C)CN(C[C@@H](O)[C@H](Cc1ccccc1)NC(=O)O[C@H]1CO[C@H]2OCC[C@H]21)C1(C)C(=O)N(C)c2ccccc21 (stereo in doubt; 16a)	–
60	CC(C)CN(C[C@@H](O)[C@H](Cc1ccccc1)NC(=O)O[C@H]1CO[C@H]2OCC[C@H]21)C1(C)C(=O)N(C)c2ccccc21 (stereo in doubt; 16b)	–

From ChEMBL document CHEMBL1146139, “Design and synthesis of novel HIV-1 protease inhibitors incorporating oxyindoles as the P2'-ligands” (Bioorg Med Chem Lett, 2006)
